# Measurements pooled from the literature.
# Lines come from different studies, so protocols differ.
# WDR5: WD repeat-containing protein 5 (WDR5, Homo sapiens, UniProt P61964)
# OfChi-h: Chitinase (OfChi-h, Ostrinia furnacalis, UniProt Q4AE59)
Compound,target,observed,mode,method,notes,quantity,value
Cn1c(=O)c2c(ncn2C)n(C)c1=O,"Solute carrier family 22 member 12 (SLC22A12, Homo sapiens, UniProt Q96S37)",transporter uptake,inhibitor,radiometric,oocytes,IC50,> 5000 µM
O=C(NO)c1cncc(OS(=O)(=O)Oc2ccc(-n3ccnc3)cc2)c1,"Histone deacetylase 7 (HDAC7, Homo sapiens, UniProt Q8WUI4)",enzyme activity,inhibitor,fluorescence,,Ki,1.68 µM
C[C@@H]1CN(c2ccc(-c3cc(C(=O)NCCCNC(=O)/C=C/c4[nH]cc(C(=O)N[C@@H](CC(N)=O)c5ccc(F)c(Cl)c5)c4-c4ccc(Cl)cc4F)ccc3F)cc2NC(=O)c2c[nH]c(=O)cc2C(F)(F)F)C[C@H](C)N1C,WDR5,binding,,SPR,,Kd,0.0264 µM
CCCCc1ccc(CNc2nc(N(C)C)nc(N(C)C)c2/N=N/c2ccc(Cl)cc2)cc1,OfChi-h,enzyme activity,inhibitor,fluorescence,,IC50,0.07 µM
C[C@@H]1CN(c2ccc(-c3cc(C(=O)NCCOCCOCCOCCOCCNC(=O)Cn4cc(-c5[nH]cc(C(=O)N[C@@H](CC(N)=O)c6ccc(F)c(Cl)c6)c5-c5ccc(Cl)cc5F)cn4)ccc3F)cc2NC(=O)c2c[nH]c(=O)cc2C(F)(F)F)C[C@H](C)N1C,WDR5,binding,,SPR,,Kd,0.0375 µM
CN(C)c1nc(NCc2cccc(F)c2)c(/N=N/c2ccc(Cl)cc2)c(N(C)C)n1,OfChi-h,enzyme activity,inhibitor,fluorescence,,IC50,0.26 µM
C=CS(=O)(=O)c1ccc(Nc2nc(OCC3CCCCC3)c3nc[nH]c3n2)cc1,"Gasdermin-D (GSDMD, Homo sapiens, UniProt P57764)",binding,,MST,,Kd,36.1 µM
CC(=O)N[C@H]1Cc2ccc(cc2)OC/C=C/C[C@@H](C(=O)N[C@@H](CCCNC(=N)N)C(=O)c2nc3ccccc3s2)NC(=O)[C@H](CC(C)C)NC1=O,"Serine protease hepsin (HPN, Homo sapiens, UniProt P05981)",enzyme activity,inhibitor,fluorescence,with preincubation,IC50,0.00026 µM
CN(C)c1nc(NCc2cccc(C(F)(F)F)c2)c(/N=N/c2ccc(Cl)cc2)c(N(C)C)n1,OfChi-h,enzyme activity,inhibitor,fluorescence,,IC50,0.3 µM
